Assay results taken from ChEMBL document CHEMBL1641492, “Design, synthesis and biological evaluation of novel L-lysine ureido derivatives as aminopeptidase N inhibitors” (Bioorg Med Chem, 2011).

Biological target: T1, Aminopeptidase N (Sus scrofa, UniProt P15145)
T1 sequence (P15145 whole entry): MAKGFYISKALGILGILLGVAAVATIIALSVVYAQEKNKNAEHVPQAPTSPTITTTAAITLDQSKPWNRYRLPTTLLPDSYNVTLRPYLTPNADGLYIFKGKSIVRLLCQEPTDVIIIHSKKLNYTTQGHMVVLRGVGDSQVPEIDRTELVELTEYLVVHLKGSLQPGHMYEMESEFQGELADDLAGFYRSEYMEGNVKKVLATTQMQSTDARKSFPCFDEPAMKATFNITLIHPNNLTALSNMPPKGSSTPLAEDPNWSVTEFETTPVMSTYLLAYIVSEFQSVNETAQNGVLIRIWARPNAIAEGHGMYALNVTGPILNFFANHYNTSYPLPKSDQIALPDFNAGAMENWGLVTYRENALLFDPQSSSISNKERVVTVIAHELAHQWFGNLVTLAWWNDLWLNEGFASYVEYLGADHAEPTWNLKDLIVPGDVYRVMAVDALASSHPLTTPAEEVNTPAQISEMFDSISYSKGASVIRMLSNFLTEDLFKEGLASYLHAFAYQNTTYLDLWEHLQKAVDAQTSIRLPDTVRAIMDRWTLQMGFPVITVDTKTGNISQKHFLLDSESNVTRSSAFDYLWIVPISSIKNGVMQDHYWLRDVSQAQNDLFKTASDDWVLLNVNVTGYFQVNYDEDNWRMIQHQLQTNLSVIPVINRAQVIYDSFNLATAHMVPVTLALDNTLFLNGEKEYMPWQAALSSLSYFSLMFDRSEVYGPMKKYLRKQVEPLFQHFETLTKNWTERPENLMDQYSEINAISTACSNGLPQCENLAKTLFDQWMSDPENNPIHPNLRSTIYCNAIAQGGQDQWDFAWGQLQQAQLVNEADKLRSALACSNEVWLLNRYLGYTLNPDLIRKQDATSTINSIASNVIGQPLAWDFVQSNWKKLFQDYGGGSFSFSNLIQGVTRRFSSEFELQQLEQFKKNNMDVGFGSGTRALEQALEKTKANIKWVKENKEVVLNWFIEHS
Experiment: Inhibition of porcine kidney microsomal APN after 10 mins at room temperature by spectrophotometry
Settings: not given
In short: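 Porcine kidney microsomal aminopeptidase (lyophilized, 15–25 units/mg protein), 6 µg/mL final, preincubated with inhibitor 10 min at room temperature. Substrate L-Leu-p-nitroanilide, 50 mM PBS pH 7.2, 37 °C. Inhibitor solutions in assay buffer adjusted to pH 7.5. IC50 as mean ± SD of three independent assays.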

Row | SMILES | IC50
1 | O=C(N[C@@H](CCCCNC(=O)OCc1ccccc1)C(=O)NO)N[C@@H](Cc1ccccc1)C(=O)NO | 14.5 µM
2 | CSCC[C@H](NC(=O)N[C@@H](CCCCNC(=O)OCc1ccccc1)C(=O)NO)C(=O)NO | 14.4 µM
3 | COC(=O)[C@H](CCCCNC(=O)OCc1ccccc1)NC(=O)N[C@@H](CC(C)C)C(=O)OC | > 50 µM
4 | CC[C@@H](C)[C@H](NC(=O)N[C@@H](CCCCNC(=O)OCc1ccccc1)C(=O)OC)C(=O)OC | > 50 µM
5 | COC(=O)[C@H](CCCCNC(=O)OCc1ccccc1)NC(=O)N[C@@H](Cc1ccccc1)C(=O)OC | > 50 µM
6 | COC(=O)[C@H](CCCCNC(=O)OCc1ccccc1)NC(=O)N[C@@H](CCSC)C(=O)OC | > 50 µM
7 | O=C(O)CNC(=O)N[C@@H](CCCCNC(=O)OCc1ccccc1)C(=O)O | > 50 µM
8 | CC(C)C[C@H](NC(=O)N[C@@H](CCCCNC(=O)OCc1ccccc1)C(=O)O)C(=O)O | > 50 µM
9 | CC[C@@H](C)[C@H](NC(=O)N[C@@H](CCCCNC(=O)OCc1ccccc1)C(=O)O)C(=O)O | > 50 µM
10 | CSCC[C@H](NC(=O)N[C@@H](CCCCNC(=O)OCc1ccccc1)C(=O)O)C(=O)O | > 50 µM
11 | O=C(CNC(=O)N[C@@H](CCCCNC(=O)OCc1ccccc1)C(=O)NO)NO | 20.4 µM
12 | CC(C)C[C@H](NC(=O)N[C@@H](CCCCNC(=O)OCc1ccccc1)C(=O)NO)C(=O)NO | 4.51 µM
13 | COC(=O)[C@H](CCCCNC(=O)OCc1ccccc1)NC(=O)NCc1ccccc1 | > 50 µM
14 | COC(=O)[C@H](CCCCNC(=O)OCc1ccccc1)NC(=O)NCCc1ccccc1 | > 50 µM
15 | O=C(NCCc1ccccc1)N[C@@H](CCCCNC(=O)OCc1ccccc1)C(=O)NO | > 50 µM
16 | COC(=O)CNC(=O)N[C@@H](CCCCNC(=O)OCc1ccccc1)C(=O)OC | > 50 µM

Next, values leading:

Row | IC50 | SMILES
17 | > 50 µM | CC[C@@H](C)[C@H](NC(=O)N[C@@H](CCCCNC(=O)OCc1ccccc1)C(=O)NO)C(=O)NO
18 | > 50 µM | COC(=O)[C@H](CCCCNC(=O)OCc1ccccc1)NC(=O)N[C@H](C(=O)OC)C(C)C
19 | > 50 µM | C[C@H](NC(=O)N[C@@H](CCCCNC(=O)OCc1ccccc1)C(=O)O)C(=O)O
20 | > 50 µM | CC(C)[C@H](NC(=O)N[C@@H](CCCCNC(=O)OCc1ccccc1)C(=O)O)C(=O)O
21 | > 50 µM | O=C(N[C@@H](CCCCNC(=O)OCc1ccccc1)C(=O)O)N[C@@H](Cc1ccccc1)C(=O)O
22 | 19.9 µM | C[C@H](NC(=O)N[C@@H](CCCCNC(=O)OCc1ccccc1)C(=O)NO)C(=O)NO
23 | > 50 µM | COC(=O)[C@H](CCCCNC(=O)OCc1ccccc1)NC(=O)NC(C)(C)C
24 | 16.4 µM | O=C(NCc1ccccc1)N[C@@H](CCCCNC(=O)OCc1ccccc1)C(=O)NO
25 | > 50 µM | CC(C)(C)NC(=O)N[C@@H](CCCCNC(=O)OCc1ccccc1)C(=O)NO
26 | > 50 µM | COC(=O)[C@H](C)NC(=O)N[C@@H](CCCCNC(=O)OCc1ccccc1)C(=O)OC

Tested on: not listed separately
Experiment: Antiproliferative activity against human ES2 cells after 48 hrs by MTT assay
Assay type: functional, cell-based
Settings: ES-2, 48 h
In short: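 ES-2 human cells seeded at 5000 per well, adhered 10 h, then exposed to 2500, 500, 100, 20 and 4 µg/mL compound for 48 h. MTT 0.5% solution added, 4 h further incubation, formazan dissolved in DMSO, absorbance at 570 nm. Three independent experiments, mean with SE.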

Row | SMILES | IC50
27 | O=C(N[C@@H](CCCCNC(=O)OCc1ccccc1)C(=O)NO)N[C@@H](Cc1ccccc1)C(=O)NO | 395 µM
28 | CSCC[C@H](NC(=O)N[C@@H](CCCCNC(=O)OCc1ccccc1)C(=O)NO)C(=O)NO | 356 µM
29 | C[C@H](NC(=O)N[C@@H](CCCCNC(=O)OCc1ccccc1)C(=O)NO)C(=O)NO | 415 µM
30 | CC(C)C[C@H](NC(=O)N[C@@H](CCCCNC(=O)OCc1ccccc1)C(=O)NO)C(=O)NO | 291 µM
31 | CC(C)C[C@H](NC(=O)[C@@H](O)[C@H](N)Cc1ccccc1)C(=O)O [UBENIMEX] | 332 µM
